# Experimental data from different studies.
# Compare with care: the assays were run in different laboratories.
# Target: Serine/threonine-protein kinase 26 (STK26, Homo sapiens, UniProt Q9P289)
SMILES,observed,technique,concentration,remaining binding [%]
O=C(NCCCN1CCOCC1)c1ccc(Nc2nccc(-c3cc4ccccc4s3)n2)cc1,binding,competition with immobilised ligand,1 µM,87
O=C(NCC1CCOCC1)c1n[nH]cc1NC(=O)c1c(F)cccc1F,binding,competition with immobilised ligand,1 µM,77
O=C(c1ccc(Nc2nccc(-c3cc4ccccc4s3)n2)cc1)N1CCC(N2CCCC2)CC1,binding,competition with immobilised ligand,1 µM,99
CC(=O)c1c(NS(C)(=O)=O)c2cc(-c3ccc(Cl)cc3)c(-c3ccc(Cl)cc3Cl)nc2n(C)c1=O,cell-free assay,competition with immobilised ligand,1 µM,84
COc1cnc(Nc2cccc(S(N)(=O)=O)c2)nc1N1CCN(c2ccccc2)C(=O)C1,binding,competition with immobilised ligand,1 µM,83
Nc1ncc2c(n1)-c1c([nH]c3ccc(C#CC4CC4)cc13)CCCC2,binding,competition with immobilised ligand,1 µM,99
CNC(=O)[C@@H]1CC[C@@H](n2c(-c3ccc4cnccc4c3)nc3ccc(C(=O)NCc4cccc(C(N)=O)c4)cc32)C1,binding,competition with immobilised ligand,1 µM,100
NS(=O)(=O)c1cc(NC(=O)C2(c3ccccc3Cl)CC2)ccc1Oc1cccc(Cl)c1,cell-free assay,competition with immobilised ligand,1 µM,100
Cc1cnc(Nc2ccc(C(=O)N3CCC(N4CCCC4)CC3)cc2)nc1-c1cc2ccccc2s1,binding,competition with immobilised ligand,1 µM,77
Cc1nc(C2CCN(C(=O)c3ccc(OC(F)(F)F)cc3N)CC2)c2ncc(N3CCN(C)CC3)cc2n1,cell-free assay,competition with immobilised ligand,1 µM,100
COc1ncc2cc3ccccc3nc2c1C#N,cell-free assay,competition with immobilised ligand,5 µM,100
FC(F)(F)Oc1cccc(-c2cnc3ccc(-c4ccncc4)nn23)c1,cell-free assay,competition with immobilised ligand,5 µM,59
CN([C@@H]1CCc2c(CC(=O)O)c3cc(S(C)(=O)=O)ccc3n2C1)S(=O)(=O)c1ccc(F)cc1,cell-free assay,competition with immobilised ligand,1 µM,77
CN1CCN(c2ccc(Nc3nccc(-c4ccccc4)n3)cc2C(F)(F)F)CC1,binding,,10 µM,81
